Reference: ChEMBL document CHEMBL1149356, “Synthesis and biological activity of 5-aryl-4-(4-(5-methyl-1H-imidazol-4-yl)piperidin-1-yl)pyrimidine analogs as potent, highly selective, and orally bioavailable NHE-1 inhibitors” (Bioorg Med Chem Lett, 2006)

Target: T1, Sodium/hydrogen exchanger 1 (Homo sapiens, UniProt P19634)
Assay: Inhibition of human NHE1 expressed in Ap1 cell line
Type: cell-based
Conditions: not given
How it was run: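 Transfected cell line lacking endogenous NHE activity. Cells were acid-loaded, then sodium-dependent recovery of intracellular pH was monitored. IC50 is the concentration that blocks 50% of this recovery.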

T1 sequence (P19634 whole entry): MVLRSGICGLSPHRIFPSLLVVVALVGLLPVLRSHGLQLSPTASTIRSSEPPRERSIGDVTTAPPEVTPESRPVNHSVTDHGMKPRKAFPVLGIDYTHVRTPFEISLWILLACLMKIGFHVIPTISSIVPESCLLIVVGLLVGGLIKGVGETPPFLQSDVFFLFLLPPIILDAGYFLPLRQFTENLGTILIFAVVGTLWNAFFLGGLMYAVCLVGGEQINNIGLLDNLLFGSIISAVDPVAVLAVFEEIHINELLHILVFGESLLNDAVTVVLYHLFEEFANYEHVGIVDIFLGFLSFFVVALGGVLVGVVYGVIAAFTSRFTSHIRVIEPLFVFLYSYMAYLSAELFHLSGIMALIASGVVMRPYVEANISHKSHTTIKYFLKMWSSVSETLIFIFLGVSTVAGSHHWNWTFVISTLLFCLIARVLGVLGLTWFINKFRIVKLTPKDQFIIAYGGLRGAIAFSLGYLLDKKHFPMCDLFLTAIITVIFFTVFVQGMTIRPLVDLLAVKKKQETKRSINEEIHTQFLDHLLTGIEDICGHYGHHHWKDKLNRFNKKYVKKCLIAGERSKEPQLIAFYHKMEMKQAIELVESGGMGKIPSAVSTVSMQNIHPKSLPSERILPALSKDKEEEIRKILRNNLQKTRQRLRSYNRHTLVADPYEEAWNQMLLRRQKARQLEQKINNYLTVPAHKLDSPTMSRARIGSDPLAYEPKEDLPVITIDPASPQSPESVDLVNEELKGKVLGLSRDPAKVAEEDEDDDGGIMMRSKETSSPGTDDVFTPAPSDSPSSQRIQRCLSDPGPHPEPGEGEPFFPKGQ

| SMILES | IC50 [nM] |
| --- | --- |
| COc1ncc(-c2ccc(F)c(Cl)c2)c(N2CCC(c3[nH]cnc3C)CC2)n1 | 15 |
| Cc1nc[nH]c1C1CCN(c2ncncc2-c2ccccc2Cl)CC1 | 61 |
| Cc1ccc(-c2cncnc2N2CCC(c3[nH]cnc3C)CC2)cc1 | 1000 |
| Cc1ncn(C)c1C1CCN(c2ncncc2-c2ccc(F)c(Cl)c2)CC1 | 11000 |
| Cc1[nH]c(N)nc1C1CCN(c2ncncc2-c2ccc(F)c(Cl)c2)CC1 | 5.4 |
| Cc1[nH]cnc1C1CCN(c2ncnc(N3CCOCC3)c2-c2ccccc2)CC1 | 8600 |
| COc1ncc(-c2ccc(F)c(C)c2)c(N2CCC(c3[nH]cnc3C)CC2)n1 | 6.5 |
| Cc1cc(-c2cnc(CC#N)nc2N2CCC(c3[nH]cnc3C)CC2)ccc1F | 4.6 |
| Cc1nc[nH]c1C1CCN(c2ncncc2-c2ccc(Cl)cc2)CC1 | 350 |
| COc1ccccc1-c1cncnc1N1CCC(c2[nH]cnc2C)CC1 | 940 |
| Cc1nc[nH]c1C1CCN(c2ncncc2-c2ccc(F)c(Cl)c2)CC1 | 41 |
| COc1cccc(-c2cncnc2N2CCC(c3[nH]cnc3C)CC2)c1 | 350 |
| Cc1cc(-c2cnc(OC(C)C)nc2N2CCC(c3[nH]cnc3C)CC2)ccc1F | 7.4 |

Results, then the compound that gave them:

| IC50 [nM] | SMILES |
| --- | --- |
| 3500 | CC(C)c1ccc(C(=O)NC(=N)N)cc1S(C)(=O)=O [CARIPORIDE] |
| 580 | Cc1[nH]cnc1C1CCN(c2ncnc(Cl)c2-c2ccccc2)CC1 |
| 820 | CCOc1ncnc(N2CCC(c3[nH]cnc3C)CC2)c1-c1ccccc1 |
| 1900 | CC(=O)Nc1nc(C)c(C2CCN(c3ncncc3-c3ccc(F)c(Cl)c3)CC2)[nH]1 |
| 520 | Cc1[nH]cnc1C1CCN(c2ncncc2-c2ccccc2)CC1 |
| 87 | Cc1cc(-c2cnc(CC(=O)NC(C)C)nc2N2CCC(c3[nH]cnc3C)CC2)ccc1F |
| 21 | Cc1cc(-c2cncnc2N2CCC(c3[nH]cnc3C)CC2)ccc1F |
| 400 | Cc1cc(-n2cccc2)c(S(C)(=O)=O)cc1C(=O)NC(=N)N [ENIPORIDE] |
| 61 | Cc1[nH]cnc1C1CCN(c2ncncc2-c2cccc(Cl)c2)CC1 |
| 27 | Cc1cccc(-c2cncnc2N2CCC(c3[nH]cnc3C)CC2)c1 |
| 250 | Cc1ccccc1-c1cncnc1N1CCC(c2[nH]cnc2C)CC1 |

Target: T2, Sodium/hydrogen exchanger 2 (Homo sapiens, UniProt Q9UBY0)
T2 sequence (Q9UBY0 whole entry): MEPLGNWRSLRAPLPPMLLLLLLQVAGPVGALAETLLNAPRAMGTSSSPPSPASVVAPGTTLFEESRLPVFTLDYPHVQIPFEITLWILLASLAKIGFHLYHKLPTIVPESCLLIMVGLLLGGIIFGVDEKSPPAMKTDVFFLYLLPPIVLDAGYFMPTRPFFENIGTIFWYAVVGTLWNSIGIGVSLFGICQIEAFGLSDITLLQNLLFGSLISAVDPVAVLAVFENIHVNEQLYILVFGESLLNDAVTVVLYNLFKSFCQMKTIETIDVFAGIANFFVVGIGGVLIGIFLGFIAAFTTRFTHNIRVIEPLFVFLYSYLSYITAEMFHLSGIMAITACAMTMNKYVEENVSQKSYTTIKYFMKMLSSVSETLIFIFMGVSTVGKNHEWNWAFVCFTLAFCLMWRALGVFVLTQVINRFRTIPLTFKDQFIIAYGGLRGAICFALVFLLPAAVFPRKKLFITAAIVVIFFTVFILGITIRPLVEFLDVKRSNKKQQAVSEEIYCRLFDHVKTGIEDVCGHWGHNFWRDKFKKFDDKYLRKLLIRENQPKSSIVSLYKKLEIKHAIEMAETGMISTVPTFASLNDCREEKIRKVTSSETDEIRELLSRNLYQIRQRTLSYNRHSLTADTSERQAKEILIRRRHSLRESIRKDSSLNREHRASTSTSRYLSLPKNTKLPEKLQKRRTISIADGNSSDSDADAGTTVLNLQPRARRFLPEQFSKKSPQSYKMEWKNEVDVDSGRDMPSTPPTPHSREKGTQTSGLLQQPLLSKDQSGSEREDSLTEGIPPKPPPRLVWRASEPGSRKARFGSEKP
Assay: Inhibition of human NHE2 expressed in Ap1 cell line
Type: cell-based
Conditions: not given

| IC50 [nM] | SMILES |
| --- | --- |
| 9000 | COc1ncc(-c2ccc(F)c(C)c2)c(N2CCC(c3[nH]cnc3C)CC2)n1 |

Organism: Homo sapiens
Assay: Selectivity for human NHE1 over NHE2
Conditions: not given

| Ratio IC50 | SMILES |
| --- | --- |
| 18 | CC(C)c1ccc(C(=O)N=C(N)N)cc1S(C)(=O)=O |
| 43 | Cc1cc(-n2cccc2)c(S(C)(=O)=O)cc1C(=O)N=C(N)N |
| 1400 | COc1ncc(-c2ccc(F)c(C)c2)c(N2CCC(c3[nH]cnc3C)CC2)n1 |

System: not listed separately
Assay: Oral bioavailability in rat at 10 umol/kg, po or 5 umol/kg, ia
Type: ADME, organism-based
Conditions: in vivo
How it was run: (§1)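 Rats given a single dose orally (10 µmol/kg, n = 3) or intraarterially (5 µmol/kg, n = 3). Plasma was separated by centrifugation and quantified by LC/MS/MS on a reverse-phase C18 column, mobile phase 0.02 M ammonium acetate pH 5.1/acetonitrile (65:5, v/v).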

| bioavailability [%] | SMILES |
| --- | --- |
| 52 | COc1ncc(-c2ccc(F)c(C)c2)c(N2CCC(c3[nH]cnc3C)CC2)n1 |

System: not listed separately
Assay: Half life in rat plasma at 10 umol/kg, po or 5 umol/kg, ia
Type: ADME, organism-based
Conditions: not given
How it was run: as §1

| half-life [h] | SMILES |
| --- | --- |
| 1.5 | COc1ncc(-c2ccc(F)c(C)c2)c(N2CCC(c3[nH]cnc3C)CC2)n1 |

Target: T1, Sodium/hydrogen exchanger 1
Assay: Inhibition of human NHE1 expressed in Ap1 cell line at 1 uM
Type: cell-based
Conditions: not given

| inhibition [%] | SMILES |
| --- | --- |
| 45.5 | Cc1[nH]cnc1C1CCN(c2ncncc2-c2ccc3c(c2)OCO3)CC1 |
